Numbering of substitutions follows the chain as printed. Active and inactive are the calls of the source. No cut-off for these calls is given here.
How the values were obtained:
[1] = biological target: T1, Monoglyceride lipase (Homo sapiens) (UniProt Q99685); experiment: Inhibition of human recombinant MAGL assessed as [3H]oleoylglycerol hydrolysis at 1 mM after 10 mins by liquid scintillation counting
T1 sequence (whole entry): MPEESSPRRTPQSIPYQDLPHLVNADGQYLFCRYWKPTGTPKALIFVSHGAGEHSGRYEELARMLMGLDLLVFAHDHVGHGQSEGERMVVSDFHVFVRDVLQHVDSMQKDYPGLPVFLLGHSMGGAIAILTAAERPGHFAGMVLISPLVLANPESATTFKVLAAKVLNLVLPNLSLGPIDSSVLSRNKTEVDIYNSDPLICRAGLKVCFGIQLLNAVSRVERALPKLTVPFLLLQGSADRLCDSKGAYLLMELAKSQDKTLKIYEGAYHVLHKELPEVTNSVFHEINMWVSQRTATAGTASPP
Method in brief: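 Single-concentration test at 10^-3 M against purified recombinant human MAGL, 5 ng. Inhibitor preincubated 10 min at 37 °C. [3H]-2-oleoylglycerol at 10 µM final hydrolysed 10 min at 37 °C in 50 mM Tris pH 8.0 with BSA. Reaction quenched with cold methanol/chloroform. Aqueous-layer radioactivity read by scintillation, blanks subtracted, and result expressed as % inhibition.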

[2] = biological target: T2, Fatty-acid amide hydrolase 1 (Homo sapiens, UniProt O00519); experiment: Inhibition of human recombinant FAAH assessed as conversion of [3H]AEA to [3H]ethanolamine after 10 mins by liquid scintillation counting
T2 sequence (O00519 whole entry): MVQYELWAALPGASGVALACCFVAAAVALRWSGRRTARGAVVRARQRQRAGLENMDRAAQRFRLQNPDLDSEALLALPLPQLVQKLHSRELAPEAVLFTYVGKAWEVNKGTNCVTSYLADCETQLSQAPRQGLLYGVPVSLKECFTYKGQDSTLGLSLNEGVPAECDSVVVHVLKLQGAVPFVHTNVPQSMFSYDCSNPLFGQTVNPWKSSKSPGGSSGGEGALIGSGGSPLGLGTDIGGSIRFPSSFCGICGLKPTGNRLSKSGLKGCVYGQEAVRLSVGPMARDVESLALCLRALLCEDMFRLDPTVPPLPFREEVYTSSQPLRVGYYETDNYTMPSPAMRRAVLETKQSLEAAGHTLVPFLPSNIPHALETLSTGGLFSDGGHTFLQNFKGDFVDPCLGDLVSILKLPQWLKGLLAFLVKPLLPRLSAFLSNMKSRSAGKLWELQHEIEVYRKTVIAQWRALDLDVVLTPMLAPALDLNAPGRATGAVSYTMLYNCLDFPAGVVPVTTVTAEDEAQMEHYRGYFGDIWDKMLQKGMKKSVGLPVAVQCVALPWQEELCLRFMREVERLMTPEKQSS

[3] = biological target: T3, Monoglyceride lipase (Homo sapiens, UniProt Q99685); experiment: Inhibition of human recombinant MAGL assessed as [3H]oleoylglycerol hydrolysis after 10 mins by liquid scintillation counting
T3 sequence (Q99685 whole entry): T1 sequence (whole entry)
Method in brief: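 Purified recombinant human MAGL, 5 ng, in 50 mM Tris pH 8.0 with 0.1% BSA, preincubated with […]. Substrate [3H]-2-oleoylglycerol at 10 µM final in Tris pH 8.0 with 0.6% BSA. Reaction run 10 min at 37 °C and stopped with ice-cold 1:1 methanol/chloroform, then centrifuged. Aqueous-phase radioactivity counted by liquid scintillation; no-enzyme blanks subtracted.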

[4] = organism: Homo sapiens; experiment: Selectivity ratio of IC50 for human recombinant FAAH to IC50 for human recombinant MAGL by liquid scintillation counting
[5] = biological target: T3, Monoglyceride lipase; experiment: Inhibition of human recombinant MAGL assessed as inhibition of 2-oleoylglycerol hydrolysis preincubated for 10 mins by LC/MS analysis
[6] = system: T4, Monoglyceride lipase (Homo sapiens), Q99685 [C201A,C208A,C242A]; experiment: Inhibition of human MAGL C201A/C208A/C242A mutant
T4 sequence (whole entry): T1 sequence (whole entry) with C201A, C208A, C242A

[7] = biological target: T1, Monoglyceride lipase (Homo sapiens); experiment: Inhibition of human recombinant MAGL assessed as [3H]oleoylglycerol hydrolysis preincubated for 10 mins at room temperature by liquid scintillation counting
Method in brief: (§1)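 Purified recombinant human MAGL (5 ng; 50 mM Tris pH 8.0, 0.1% BSA) preincubated with inhibitor at the line's time and temperature. Then incubated 10 min at 37 °C with 2-OG (10 µM final; [3H]-2-OG 50,000 dpm; Tris pH 8.0 with 0.6% BSA). Stopped with ice-cold methanol:chloroform 1:1 and centrifuged. Aqueous-phase radioactivity counted by liquid scintillation. No-enzyme blanks subtracted.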

[8] = biological target: T1, Monoglyceride lipase (Homo sapiens); experiment: Inhibition of human recombinant MAGL assessed as [3H]oleoylglycerol hydrolysis at 10^-5 M preincubated for 5 mins measured after 15 mins by liquid scintillation counting in the presence of dithiothreitol
[9] = biological target: T1, Monoglyceride lipase (Homo sapiens); experiment: Inhibition of human recombinant MAGL assessed as inhibition of [3H]oleoylglycerol hydrolysis preincubated for 30 mins at room temperature by liquid scintillation counting; method in brief: as §1
[10] = organism: Homo sapiens; experiment: Selectivity ratio of IC50 for human recombinant FAAH to IC50 for human recombinant MAGL by liquid scintillation counting of radiolabeled 2-OG hydrolysis
[11] = biological target: T1, Monoglyceride lipase (Homo sapiens); experiment: Inhibition of human recombinant MAGL assessed as [3H]oleoylglycerol hydrolysis preincubated for 30 mins at 37 degC by liquid scintillation counting; method in brief: as §1
[12] = system: T5, Monoglyceride lipase (Homo sapiens), Q99685 [C201A]; experiment: Inhibition of human MAGL C201A mutant
T5 sequence (whole entry): T1 sequence (whole entry) with C201A

[13] = biological target: T6, Monoglyceride lipase (Rattus norvegicus, UniProt Q8R431); experiment: Inhibition of rat recombinant N-terminal his-tagged MAGL expressed in Escherichia coli DH5alpha assessed as 2-oleoylglycerol hydrolysis after 10 mins by LC/MS analysis
T6 sequence (Q8R431 whole entry): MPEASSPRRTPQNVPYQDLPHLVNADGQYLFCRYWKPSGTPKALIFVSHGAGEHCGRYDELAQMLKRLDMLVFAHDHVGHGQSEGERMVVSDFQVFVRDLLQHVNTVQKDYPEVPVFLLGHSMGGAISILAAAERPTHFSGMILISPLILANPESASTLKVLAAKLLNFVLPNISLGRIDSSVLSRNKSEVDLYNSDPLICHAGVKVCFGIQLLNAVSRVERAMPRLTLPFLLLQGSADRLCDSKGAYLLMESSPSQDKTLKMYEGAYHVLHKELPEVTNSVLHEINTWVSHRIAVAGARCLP

[14] = system: T7, Monoglyceride lipase (Homo sapiens), Q99685 [C242A]; experiment: Inhibition of human MAGL C242A mutant
T7 sequence (whole entry): T1 sequence (whole entry) with C242A

[15] = system: T8, Monoglyceride lipase (Homo sapiens), Q99685 [C208A]; experiment: Inhibition of human MAGL C208A mutant
T8 sequence (whole entry): T1 sequence (whole entry) with C208A

[16] = biological target: T1, Monoglyceride lipase (Homo sapiens); experiment: Inhibition of human recombinant MAGL assessed as [3H]oleoylglycerol hydrolysis preincubated for 10 mins at 37 degC by liquid scintillation counting; method in brief: as §1
[17] = Selectivity ratio of IC50 for rat MAGL to IC50 for human MAGL
[18] = biological target: T9, Fatty-acid amide hydrolase 1 (Homo sapiens) (UniProt O00519); experiment: Inhibition of human recombinant FAAH assessed as conversion of [3H]AEA to [3H]ethanolamine at 1 mM after 10 mins by liquid scintillation counting
T9 sequence (whole entry): T2 sequence (O00519 whole entry)

SMILES: CCCCCCCCn1c(=O)sc2ccccc21
- inhibition [1]: 72%
- IC50 [2]: 309 µM

SMILES: CCCCCCCCn1oc2ccccc2c1=O
- IC50 [3]: 275 µM
- IC50 [2]: 44.7 µM
- Ratio IC50 [4]: 0.16

SMILES: CCCCCCCCn1sccc1=O [OCTHILINONE]
- IC50 [5]: 0.14 µM
- IC50 [3]: 1.09 µM
- IC50 [2]: 18.9 µM

SMILES: CCCCCCCCOc1noc2ccccc12
- IC50 [3]: 67.9 µM
- IC50 [2]: 31.6 µM
- Ratio IC50 [4]: 0.47

SMILES: CCCCCCCCn1sc2ccccc2c1=O
- inhibition [6]: inactive
- IC50 [5]: 0.66 µM
- inhibition [7]: Active
- IC50 [3]: 1.66 µM
- inhibition [8]: inactive
- inhibition [9]: Active
- Ratio IC50 [10]: 53
- inhibition [11]: Active
- IC50 [2]: 35.2 µM
- inhibition [12]: inactive
- IC50 [13]: 0.059 µM
- inhibition [14]: inactive
- inhibition [15]: Active
- inhibition [16]: Active
- Ratio IC50 [4]: 21.2
- Ratio IC50 [17]: 11

SMILES: CCCCCCCCN1C(=O)c2ccccc2C1=O
- inhibition [18]: inactive
- inhibition [1]: inactive

SMILES: CCCCCCCCn1c(=O)oc2ccccc21
- inhibition [1]: 26%
- IC50 [2]: 129 µM

SMILES: CCCCCCCCN1SCCC1=O
- inhibition [6]: inactive
- inhibition [7]: Active
- inhibition [8]: inactive
- inhibition [9]: Active
- Ratio IC50 [10]: 53
- inhibition [11]: Active
- inhibition [12]: inactive
- inhibition [14]: inactive
- inhibition [15]: inactive
- inhibition [16]: Active
- Ratio IC50 [4]: 17.3
- Ratio IC50 [17]: 1.5

SMILES: O=c1c2ccccc2sn1Cc1ccc(-c2ccccc2)cc1
- IC50 [3]: 0.41 µM
- IC50 [2]: 30 µM
- Ratio IC50 [4]: 73

SMILES: c1ccc(-c2ccc(COc3nsc4ccccc34)cc2)cc1
- inhibition [18]: 50%
- inhibition [1]: inactive

SMILES: CCCCCCCCN1Cc2ccccc2C1=O
- inhibition [18]: inactive
- inhibition [1]: inactive

SMILES: CCCCCCCCOc1nsc2ccccc12
- inhibition [18]: 43%
- inhibition [1]: 55%

Reference: ChEMBL document CHEMBL1921671, “Benzisothiazolinone as a useful template for the design of new monoacylglycerol lipase inhibitors: investigation of the target residues and comparison with octhilinone” (Bioorg Med Chem Lett, 2011)
